Kir21 inh – blocks the mouse Kir2.1 inward-rectifier potassium channel | B-score at 10 µM | AID 1672 | P35561 | HEK293-Kir2.1, FluxOR thallium flux fluorescence; stronger effect = lower value | actives 0.85% (n = 310,000);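 active means fluorescence ratio B-score at or below minus 3 SD of library scores, with starting-brightness B-score within 2 SD, cut at about -4.2 in these data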;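 further: channel flux triggered by added potassium and thallium sulfate stimulus; B-score of peak minus minimum fluorescence over baseline after thallium stimulus; more negative B-score means stronger Kir2.1 block with less thallium influx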
KCNK9 inh-1 – inhibitors of human KCNK9 two-pore domain potassium channel; actives 1.2% (n = 310,000); HEK293 KCNK9, FluxOR thallium flux fluorescence; stronger effect = lower value; B-score at 10 µM;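 active means ratio B-score over 3 SD below the library mean, with starting fluorescence within 5 SD of its mean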;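 further: negative B-score means less thallium flux so channel inhibition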
KCNQ1 inh – human KCNQ1 channel inhibition. P51787. CHO-K1 KCNQ1, FluxOR thallium flux fluorescence; stronger effect = higher value. B-score at 10 µM. actives 1.3% (n = 310,000). AID 2642;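 active means compounds whose thallium flux B-score, printed positive for inhibition, exceeds three library SD while starting fluorescence stays within three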;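 further: channel opened by potassium depolarization with thallium stimulus after 20 min compound exposure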
KCNK3 block – human KCNK3 channel inhibition, primary screen; O14649; CHO-KCNK3 thallium flux, FluxOR fluorescence; stronger effect = lower value; B-score at 10 µM; actives 0.84% (n = 340,000);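 active means B-score under library mean minus 4 SD, starting fluorescence ratio at most library mean plus 5 SD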;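 further: more negative B-score means stronger inhibition of thallium flux through KCNK3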
Target sequence (O14649 whole entry, looked up): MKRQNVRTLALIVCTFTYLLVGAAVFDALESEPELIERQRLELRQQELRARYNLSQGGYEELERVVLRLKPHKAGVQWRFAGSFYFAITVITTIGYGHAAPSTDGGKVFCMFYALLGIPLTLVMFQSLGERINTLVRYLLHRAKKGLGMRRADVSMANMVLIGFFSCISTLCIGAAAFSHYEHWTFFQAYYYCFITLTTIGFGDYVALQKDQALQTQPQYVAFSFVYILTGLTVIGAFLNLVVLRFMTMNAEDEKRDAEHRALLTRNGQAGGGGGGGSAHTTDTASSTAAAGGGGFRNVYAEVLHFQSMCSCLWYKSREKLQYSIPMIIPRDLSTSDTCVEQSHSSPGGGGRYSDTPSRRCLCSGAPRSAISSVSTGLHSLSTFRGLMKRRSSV
KCNQ1 pot – potentiators or activators of human KCNQ1 potassium channel. CHO-K1 KCNQ1, thallium flux FluxOR fluorescence; stronger effect = higher value. AID 2648. actives 0.35% (n = 310,000). P51787. B-score at 10 µM;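 active means fluorescence ratio B-score, a plate-corrected score, at least three library SD, with initial intensity B-score within 5 SD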
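Assay system: stable KCNQ1 CHO-K1 line; medium: assay buffer, equal DMSO in all wells; timing: 90 min dye loading and 20 min compound exposure, both at room temperature; technique: kinetic FluxOR thallium fluorescence, 10-s 1-Hz baseline, 110-s post-stimulus read; read-out basis: B score of baseline-normalized fluorescence ratio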
hERG rescue – compounds protecting human hERG from proarrhythmic drug block | CHO-hERG, FluxOR thallium flux, dofetilide IC70 present | activation (rescue from dofetilide block), less the hit threshold, % at 10 µM | actives 0.51% (n = 310,000);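 active means activation above the mean of controls blocked by dofetilide plus 5 SD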;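 further: thallium influx through hERG after potassium depolarization seen as dye fluorescence rise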
hERG ctr – hERG (human) inhibition as Kir2.1 counter-screen; actives 20% (n = 320); AID 2236; inhibition, % at 10 µM; shares compounds with Kir21 inh; hERG-expressing cells, thallium flux;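 further: host cells are CHO cells stably expressing hERG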
KCNK9 inh-2 – human KCNK9 off-target activity of Kir2.1 blockers. KCNK9-expressing cells, ion flux inhibition. actives 5% (n = 320). shares compounds with Kir21 inh. AID 2329. inhibition, % at 10 µM
Kir21 ephys inh – blocks mouse Kir2.1 current in automated electrophysiology; shares compounds with Kir21 inh; Kir2.1 cells, automated patch-clamp current inhibition; inhibition, % at 25 µM; actives 71% (n = 320); AID 463252
Numbers without * were called inactive; i = inactive; x = no result given. Rows were chosen to be rich in hits. Some 3.7% of all compounds tested hit in one or more screens of this group. Unless noted, how the calls were made is not given here.

SMILES	Kir21 inh	KCNK9 inh-1	KCNQ1 inh	KCNK3 block	KCNQ1 pot	hERG rescue	hERG ctr	KCNK9 inh-2	Kir21 ephys inh
COc1ccc(CNC(=O)CN(C(=O)CCC(=O)Nc2nccs2)c2ccccc2C)cc1	-0.58	i	i	i	i	-11	x	x	x
COc1ccc(CNC/C=C/c2ccccc2)cc1	-12*	i	i	i	i	-6	i	i	78%*
COc1ccccc1CNCc1ccc(OC)c2ccccc12	-8.1*	i	i	i	i	-6	i	i	42%*
Cc1ccc(-n2cccn2)c(CN2CCC(CO)(CCc3ccccc3)CC2)c1	-2.1	i	i	i	i	-11	x	x	x
CCOc1ccc(N(CC(=O)N2CCOCC2)S(=O)(=O)c2ccc(SC)cc2)cc1	0.23	i	i	i	i	-6	x	x	x
Clc1ccc(C2Nc3cccc4cccc(c34)N2)cc1Cl	-0.01	i	i	i	i	-4	x	x	x
CC(NS(=O)(=O)c1ccc(Br)cc1)c1ccccc1 (centres undefined)	-6*	i	i	i	i	-8	i	i	54%*
COc1ccc(-c2csc(NC(CO)c3nc4ccccc4n3CCOCCO)n2)cc1 (centres undefined)	1.1	i	i	i	i	-3	x	x	x
CC(C)(Oc1ccc(Cl)cc1)C(=O)OCC(=O)NCCc1ccccc1	-6.4*	i	i	i	i	-14	i	i	39%*
CCOc1ccc(-n2c(SCC(=O)NC)nnc2-c2ccco2)cc1	-1.2	i	i	i	i	-5	x	x	x
COc1ccc(CN2CCC(CO)(CCOc3ccccc3)CC2)cc1C	-1.9	i	i	i	i	-26	x	x	x
O=C(c1ccccc1)c1ccc(OCC(O)CNCc2ccc(F)cc2)cc1 (centres undefined)	-9.2*	i	i	i	i	-13	60%*	i	65%*
CCCOc1ccc(C(CC(=O)O)NC(=O)c2sc3ccccc3c2Cl)cc1 (centres undefined)	0.15	i	i	i	i	-9	x	x	x
CCOc1ccccc1/C=C/C(=O)NCC(=O)N1CCC(N(C)C2CCCCC2C)CC1 (centres undefined)	0.24	i	i	i	i	-3	x	x	x
CCCCCCCn1c(=N)n(CC(=O)c2ccco2)c2ccccc21	-10*	i	i	i	i	-15	67%*	i	6.9%*
Cc1ccc(C)c(OCCCNCc2ccccc2)c1	-9.4*	i	i	i	i	-9	i	i	74%*
Cc1ccc(S(=O)(=O)Oc2ccccc2/C=N/N=C(N)N)cc1	-11*	i	i	i	i	-20	61%*	i	i
c1ccc(-c2ccccc2OCCOCCN2CCc3ccccc3C2)cc1	-8.3*	i	i	i	i	-16	66%*	i	39%*
OC1CCCN(Cc2ccc3ccc4cccc5ccc2c3c45)C1 (centres undefined)	-5.8*	i	i	i	i	-4	48%*	i	i
O=S(=O)(c1ccc(Cl)cc1)N1CCSC1c1ccco1 (centres undefined)	-6.5*	i	i	i	i	-9	i	i	21%*
COc1ccc2c(c1)CCN1C2CCN2C(=O)CCC21 (centres undefined)	1.9	i	i	i	i	-2	x	x	x
Cc1c(Cl)cccc1NC(=O)Cn1nc(C)n2cccc2c1=O	-0.7	i	i	i	i	-13	x	x	x
O=C(O)c1ccc2c(c1)C(=O)N(c1nccs1)C2=O	-0.03	i	i	i	i	-6	x	x	x
O=C(CCl)NN1C(=O)NC(c2ccccc2)(c2ccccc2)C1=O	0.15	i	i	i	i	-1	x	x	x
CCOC(=O)[C@H]1[C@H]2COc3cc(OC)ccc3[C@@H]2N2C(=O)N(c3cccc(F)c3)C(=O)[C@@]12C	x	x	x	i	x	x	x	x	x
SMILES	Kir21 inh	KCNK9 inh-1	KCNQ1 inh	KCNK3 block	KCNQ1 pot	hERG rescue	hERG ctr	KCNK9 inh-2	Kir21 ephys inh
CCC(C)(C)n1nnnc1C(c1ccc2ncccc2c1)N1CCN(c2ccc(O)cc2)CC1 (centres undefined)	1.3	i	i	i	i	-11	x	x	x
CCOc1ccc(Nc2nc(N)c3ccccc3n2)cc1	-9.9*	i	i	i	i	-9	i	i	70%*
CCCCCCCn1c(=N)n(CC(O)c2ccco2)c2ccccc21 (centres undefined)	-5.9*	i	i	i	i	-13	70%*	i	i
Cc1cc(Nc2ccccc2)nn1C(=O)c1ccc([N+](=O)[O-])cc1	1.4	i	i	i	i	-2	x	x	x
CCOc1cc(/C=N/N=C(N)N)ccc1OCc1ccc(Cl)cc1	-16*	i	9*	i	i	-28	60%*	i	i
CSc1ccc(CN2CCC(Cc3ccccc3)CC2)cc1	-16*	i	i	i	i	-8	67%*	i	33%*
Cc1ccccc1NC(=O)c1oc(=O)c2ccccc2c1-c1ccccc1	-1.1	i	i	i	i	-6	x	x	x
CCOC(=O)C(=O)Nc1cc(C)on1	0.84	i	i	i	i	-17	x	x	x
Cc1ccc(C)c(Cn2c3ccccc3c3cnn(CC(=O)NCCCN4CCCCC4)c(=O)c32)c1	-6.2*	i	i	i	i	-15	i	i	i
Cc1c(Cl)cccc1Nc1nc(NCCO)c2ccccc2n1	-9.5*	i	i	i	i	-14	i	i	31%*
CCCN(CCC)C(=O)c1cc(S(=O)(=O)N2CCCCC2)c[nH]1	1.3	i	i	i	i	-14	x	x	x
COc1cccc(C(=O)NCC(=O)n2nc(C)cc2C)c1	1.3	i	i	i	i	-1	x	x	x
N#CC(c1ccc(O)cc1)c1ncc(C(F)(F)F)cc1Cl (centres undefined)	-7.3*	i	i	i	i	-6	i	i	54%*
c1ccc(NCc2ccncc2)cc1	0.3	i	i	i	i	-9	x	x	x
C#CCNC(=O)C1=C[C@@H](c2ccc(C#C)cc2)C[C@@H](OCc2ccc(CO)cc2)O1	-6.3*	i	i	i	i	-11	i	i	6.4%*

Screening results: PubChem, Johns Hopkins Ion Channel Center
